Laboratory results published in ChEMBL document CHEMBL2407002, “Simplification of antitumoral phenanthroindolizidine alkaloids: short synthesis of cytotoxic indolizidinone and pyrrolidine analogs” (2013).
Active and inactive are the calls of the source. The calls are words filed in the database; no cut-off is given here.

How the values were obtained:
SH-SY5Y [1] = assay: Cytotoxicity against human SH-SY5Y cells assessed as cell viability at 30 uM after 48 hrs by trypan blue staining-based assay; type: functional
How it was run: (§1)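 Indolizidinone series: MCF-7 grown in DMEM phenol red and SHSY-5Y in DMEM/F12 Ham's, each with 10% FBS, at 37 °C under 5% CO2 to 80% confluence. About 10 × 10⁶ cells were seeded, grown 24 h, then exposed 24 or 48 h to vehicle (0.05% DMSO) or increasing compound concentrations in DMSO. Viable cells were counted by trypan blue staining on a Vi-Cell-XR analyzer.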

MCF7 [2] = assay: Cytotoxicity against human MCF7 cells assessed as cell viability at 30 uM after 48 hrs by trypan blue staining-based assay; type: functional; how it was run: as §1
MCF7 [3] = assay: Cytotoxicity against human MCF7 cells assessed as cytoplasm vacuolization at 30 uM; type: functional, cell-based; details: TDE = time-dependent effect
How it was run: (§2)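 Cells were treated at 30 µM (0.05% DMSO vehicle controls) and examined microscopically over time, from 6 h up to 48 h. Changes scored were cell and nuclear volume, nucleolar refringency and cytoplasm vacuolization, compared with vehicle-treated cells.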

MCF7 [4] = assay: Cytotoxicity against human MCF7 cells assessed as increase in nuclear volume at 30 uM; type: functional, cell-based; details: TDE = time-dependent effect; how it was run: as §2
MCF7 [5] = assay: Cytotoxicity against human MCF7 cells assessed as nucleolar refringency at 30 uM; type: functional, cell-based; details: TDE = time-dependent effect; how it was run: as §2
MCF7 [6] = assay: Cytotoxicity against human MCF7 cells assessed as increase in cellular volume at 30 uM; type: functional, cell-based; details: TDE = time-dependent effect; how it was run: as §2
MCF7 [7] = assay: Cytotoxicity against human MCF7 cells assessed as cell mortality at 10 uM after 24 hrs by trypan blue exclusion assay; type: functional, cell-based
How it was run: (§3)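 Pyrrolidine series: MCF-7 in DMEM and SHSY-5Y in DMEM/F12 with 10% FBS, grown to 70% confluence. Compounds in DMSO (0.05%) were added at 10 µM for 24 h or 30 µM for 48 h, with DMSO (0.05%) vehicle controls for the same period. Mortality was derived from trypan blue counts. Data are mean ± SEM of 5-6 assays, analysed by one-way ANOVA followed by Student's t test versus vehicle.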

SH-SY5Y [8] = assay: Cytotoxicity against human SH-SY5Y cells assessed as change in cell morphology at 30 uM after 48 hrs; type: functional, cell-based; how it was run: as §2
MCF7 [9] = assay: Cytotoxicity against human MCF7 cells assessed as cell mortality at 30 uM after 48 hrs by trypan blue exclusion assay relative to control; type: functional
How it was run: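 MCF-7 cells were cultured in DMEM + 10% FBS to 70% confluence. Compound was dissolved in DMSO (0.05%) and added to the medium for 48 h. Controls received 0.05% DMSO for the same period. Total cells, viable cells and mortality were calculated per compound and dose. Results are given as mean ± SEM of 5–6 assays, analysed by one-way ANOVA then Student's t test.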

MCF7 [10] = assay: Cytotoxicity against human MCF7 cells after 24 to 48 hrs by trypan blue exclusion assay; type: functional, cell-based; how it was run: as §1
SH-SY5Y [11] = assay: Cytotoxicity against human SH-SY5Y cells after 24 to 48 hrs by trypan blue exclusion assay; type: functional, cell-based; how it was run: as §1
SH-SY5Y [12] = assay: Cytotoxicity against human SH-SY5Y cells assessed as cell mortality at 30 uM after 48 hrs by trypan blue exclusion assay; type: functional, cell-based; how it was run: as §3
SH-SY5Y [13] = assay: Cytotoxicity against human SH-SY5Y cells assessed as cell mortality at 10 uM after 24 hrs by trypan blue exclusion assay; type: functional, cell-based; how it was run: as §3
MCF7 [14] = assay: Cytotoxicity against human MCF7 cells assessed as change in cell morphology at 30 uM after 48 hrs; type: functional, cell-based; how it was run: as §2
MCF7 [15] = assay: Cytotoxicity against human MCF7 cells assessed as cell death at 30 uM after 48 hrs by trypan blue staining-based assay relative to control; type: functional
How it was run: (§4)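 Cells grown at 37 °C, 5% CO2 to 80% confluence: MCF-7 in phenol red DMEM + 10% FBS, SH-SY5Y in DMEM/F12 Ham's + 10% FBS. About 10 × 10⁶ cells were seeded and grown 24 h, then exposed 48 h to compound in […] or to vehicle (0.05% DMSO). Viable cells were counted by trypan blue staining on an automated analyzer. Compared with vehicle.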

[16] = Cytotoxicity against human SH-SY5Y cells assessed as cell death at 30 uM after 48 hrs by trypan blue staining-based assay relative to control; type: functional; how it was run: as §4

Compound | Activity (SH-SY5Y [1]) | Activity (MCF7 [2]) | Activity (MCF7 [7]) | Activity (MCF7 [9]) | also measured
Cn1cccc1C1=C(c2ccccc2)C(=O)N2C[C@H](O)C[C@H]2C1 | Active | Active |  |  | 
O=C(C[C@H]1C[C@@H](O)CN1C(=O)Cc1ccccc1)c1ccc(-c2ccccc2)cc1 |  |  | Active | >=80% | Activity (MCF7 [3]): tde; Activity (MCF7 [4]): tde; Activity (MCF7 [5]): tde; Activity (MCF7 [6]): tde; Activity (SH-SY5Y [8]): Active; Activity (MCF7 [10]): Dose-dependent effect; Activity (SH-SY5Y [11]): Dose-dependent effect
COc1ccc(C2=C(c3ccccc3)C(=O)N3C[C@H](O)C[C@@H]3C2)cc1 |  | Active |  |  | 
Cn1cccc1C(=O)C[C@@H]1C[C@@H](O)CN1C(=O)Cc1ccccc1 |  |  | Active | Active | Activity (SH-SY5Y [12]): Active; Activity (SH-SY5Y [13]): Active
O=C1C(c2ccccc2)=C(c2ccc(-c3ccccc3)cc2)C[C@H]2C[C@@H](O)CN12 | Active | Active |  |  | Activity (MCF7 [14]): Active; Activity (SH-SY5Y [8]): Active; Activity (MCF7 [15]): 80%; Activity [16]: 80%
O=C1C(c2ccccc2)=C(c2ccco2)C[C@H]2C[C@@H](O)CN12 |  | Active |  |  | 
O=C1C(c2ccccc2)=C(c2ccccc2)C[C@H]2C[C@@H](O)CN12 |  | Active |  |  | 
O=C1C(c2ccccc2)=C(c2ccc(Br)cc2)C[C@H]2C[C@@H](O)CN12 |  | Active |  |  | 
O=C1C(c2ccccc2)=C(c2ccco2)C[C@@H]2C[C@@H](O)CN12 | Active | Active |  |  | 
O=C1C(c2ccccc2)=C(c2ccc(Br)cc2)C[C@@H]2C[C@@H](O)CN12 | Active | Active |  |  | 
COc1ccc(C(=O)CC2C[C@@H](O)CN2C(=O)Cc2ccccc2)cc1 (stereo not given in full) |  |  | Active | Active | Activity (SH-SY5Y [12]): Active; Activity (SH-SY5Y [13]): Active
O=C(C[C@H]1C[C@@H](O)CN1C(=O)Cc1ccccc1)c1ccco1 |  |  | Active | Active | Activity (SH-SY5Y [12]): Active; Activity (SH-SY5Y [13]): Active
O=C1C(c2ccccc2)=C(c2ccccc2)C[C@@H]2C[C@@H](O)CN12 |  | Active |  |  | 
Cn1cccc1C(=O)CC1C[C@@H](O)CN1C(=O)Cc1ccccc1 (stereo not given in full) |  |  | Active | Active | Activity (SH-SY5Y [12]): Active; Activity (SH-SY5Y [13]): Active
O=C(CC1C[C@@H](O)CN1C(=O)Cc1ccccc1)c1ccc(Br)cc1 (stereo not given in full) |  |  | Active | Active | Activity (SH-SY5Y [12]): Active; Activity (SH-SY5Y [13]): Active
O=C(C[C@@H]1C[C@@H](O)CN1C(=O)Cc1ccccc1)c1ccc(-c2ccccc2)cc1 |  |  | Active | >=80% | Activity (MCF7 [10]): Dose-dependent effect; Activity (SH-SY5Y [11]): Dose-dependent effect
O=C(C[C@@H]1C[C@@H](O)CN1C(=O)Cc1ccccc1)c1ccco1 |  |  |  |  | Activity (MCF7 [10]): Dose-dependent effect; Activity (SH-SY5Y [11]): Dose-dependent effect
O=C(CC1C[C@@H](O)CN1C(=O)Cc1ccccc1)c1ccco1 (stereo not given in full) |  |  | Active | Active | Activity (SH-SY5Y [12]): Active; Activity (SH-SY5Y [13]): Active
O=C1C(c2ccccc2)=C(c2ccc3ccccc3c2)C[C@H]2C[C@@H](O)CN12 |  | Active |  |  | 
O=C1C(c2ccccc2)=C(c2ccc3ccccc3c2)C[C@@H]2C[C@@H](O)CN12 | Active | Active |  |  | 
O=C1C(c2ccccc2)=C(c2ccc(-c3ccccc3)cc2)C[C@@H]2C[C@@H](O)CN12 | Active | Active |  |  | 
Cn1cccc1C1=C(c2ccccc2)C(=O)N2C[C@H](O)C[C@@H]2C1 | Active | Active |  |  | 
COc1ccc(C2=C(c3ccccc3)C(=O)N3C[C@H](O)C[C@H]3C2)cc1 | Active | Active |  |  | 
